INS promoter act = TRM-6 insulin promoter activation; TRM-6 cells, insulin promoter eGFP reporter, imaging; plate-scaled: unstimulated 0, stimulated control 100; activation, % at 2 µM; 0.81% of 130,000 active;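 active = activation at 2 µM above a set limit, confirmed on inspection of the cell images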;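 also: share of cells whose green reporter signal exceeds an intensity cutoff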
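material = TRM-6 human fetal islet cells, insulin promoter–eGFP reporter | input = 1,000 TRM-6 cells seeded per well | benchmarks = stimulated versus unstimulated wells as plate controls | measured by = automated fluorescence imaging of paraformaldehyde-fixed, Hoechst-counterstained cells, green channel | schedule = compound exposure 48 h, 37 °C | reagent = tamoxifen at 0.75 µM added at seeding for reporter induction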
Active calls of the source: *; [ ] = remark or other dose. Shown is part of a subset that was picked to be rich in hits.

SMILES | INS promoter act
Cc1c(C(=O)NNC(=S)Nc2cccc(Cl)c2)nnn1-c1ccccc1 | 7.7
CCC(=O)Oc1ccc(C(=O)Nc2ccc3c(c2)C(=O)N(C2CCCCC2)C3=O)cc1 | 6.9
O=C(Cc1ccc(-c2ccccc2)cc1)NNC(=S)NCc1ccco1 | 0.0
COc1cc2c(cc1NC(=O)CSc1cccc[n+]1[O-])oc1ccccc12 | 0.0
Cc1ccc(C(C(=O)NCc2ccco2)N(C(=O)Cc2cccs2)c2cccnc2)cc1 (stereo not drawn) | 110.3
CC(C(=O)Nc1cccc(Br)c1)c1ccc([N+](=O)[O-])cc1 (stereo not drawn) | -6.9
O=C(O)c1ccc(Nc2ncnc3c2cnn3Cc2ccccc2)cc1 | 0.0
C=CCn1c(=O)c2ccccc2n2c(SCC(N)=O)nnc12 | 9.3
COc1cccc(N2CCN(C3CC(=O)N(c4ccc(F)c(Cl)c4)C3=O)CC2)c1 (stereo not drawn) | -9.7
Cc1cc(=O)oc(C)c1C(=O)NCCCN1CCN(c2ccc(F)cc2)CC1 | 9.1
CCNS(=O)(=O)c1ccc(C)c(-n2cnnn2)c1C | 388.9
CCN1/C(=C\C=C(C(C)=O)C(C)=O)Sc2ccccc21 | 669.2*
O=C(N/N=C/c1ccc[nH]1)c1ccncc1 | 6.7
CCC(=O)Nc1cc(C(=O)OCC(=O)c2ccccc2)ccc1C | 0.0
Cc1ccc(-c2nnn(CC(=O)N(Cc3ccccc3F)C(C(=O)NC3CCCC3)c3ccncc3)n2)o1 (stereo not drawn) | 230.8
Cc1ccc(-c2nnn(CC(=O)N(CC(=O)NC(C)C)c3cnc4ccccc4c3)n2)o1 | -71.4
Cc1cc(/C=C(\C#N)C(=O)NCc2ccco2)c(C)n1-c1ccc(C(=O)O)cc1 | 3.7
Cc1cc(=O)oc2cc(OC(=O)c3cncc(Br)c3)ccc12 | 0.0
O=C(Cn1cccc1C(=O)c1ccccc1)NCc1ccc(Cl)cc1 | 6.7
Nc1nonc1NC(=O)CSc1nc2ccccc2s1 | 3.6
O=C(O)c1cn(-c2ccccc2)c(=O)c2ccccc12 | -70.0
O=C(c1ccco1)N(CCC(c1ccccc1)c1ccco1)Cc1ccccc1 (stereo not drawn) | 7.4
Cc1cc(C)n2nc(CCc3ccccc3)nc2n1 | 0.0
Cn1cnnc1SCC(=O)N(Cc1ccc2c(c1)OCO2)C1(C(=O)NC2CCCCC2)CCCC1 | 7.1
CNC(=O)[C@@H]1C[C@H]1[C@@H](NC(=O)OCc1ccccc1)c1ccccc1 | 255.0*
SMILES | INS promoter act
Cc1ccc2nc(C)cc(C(=O)OCC(=O)Nc3c(C)n(C)n(-c4ccccc4)c3=O)c2c1 | 0.0
COc1ccc(COc2ccc(C3C(S(=O)(=O)c4ccccc4)CON3C)cc2OC)cc1 (stereo not drawn) | 0.0
COc1ccc(C(=O)Nc2cc(C(C)=O)c(/C=C/N(C)C)oc2=O)cc1 | -3.3
Cc1cccc(NC(=S)N(Cc2cccs2)Cc2cc3cc(C)ccc3[nH]c2=O)c1 | -7.7
Cc1ccc(NC(=O)CSc2nnc(C3CC3)n2N)cc1S(=O)(=O)N1CCOCC1 | 9.1
COc1cc(NC(=S)NCCN2CCOCC2)cc(OC)c1 | -64.3
COc1ccccc1NS(=O)(=O)c1cc([N+](=O)[O-])ccc1N/N=C/c1c(C)[nH]c2ccccc12 | 260.0*
N#Cc1c(-c2ccccc2)ccn(Cc2ccc(Cl)cc2)c1=O | 9.1
CCOC(=O)/C=c1\s/c(=C\c2c(OCC)ccc3ccccc23)c(=O)n1CC(=O)NCC1CCCO1 (stereo not drawn) | 184.6
COCCNC(=O)CCCC(=O)NCCOC | 3.1
O=C1CCN(S(=O)(=O)c2ccc(Br)cc2)CCN1 | -3.7
CCCC12CN3CC(C)(CN(C1)C3c1ccco1)C2=O (stereo not drawn) | 5.6
CCOC(=O)C1=C(C)OC(N)=C(C#N)C1c1cc(Cl)c(OCC(N)=O)c(OC)c1 (stereo not drawn) | -3.6
CC(C)Cn1c(N)c(C(=O)COC(=O)C2CC(=O)N(Cc3ccccc3Cl)C2)c(=O)n(C)c1=O (stereo not drawn) | 5.9
CC(C)CC(=O)Nc1nnc(SCC(=O)NCc2ccc3c(c2)OCO3)s1 | -8.6
CCOc1cnn(Cc2ccccc2)c(=O)c1SCc1ccccc1 | -2.9
O=C(COc1ccccc1)N/N=C/c1ccc(O[C@@H]2O[C@H](CO)[C@@H](O)[C@H](O)[C@H]2O)cc1 | 3.7
COc1ccc(/C=C2\SC(=O)NC2=S)cc1OC | 9.1
CN(CC(=O)N1CCN(c2ccc(F)cc2)CC1)S(=O)(=O)c1ccc(F)cc1 | 78.8*
Cc1ncc([N+](=O)[O-])n1CCOC(=O)NC(NCc1ccccc1)C(Cl)(Cl)Cl (stereo not drawn) | 133.3*
Cc1ccc(C2C(C#N)=C(N)SC(N)=C2C#N)cc1 | 121.4*
CSc1ccc(NC(=O)N2CC=C(n3c(=O)[nH]c4ccccc43)CC2)cc1 | -64.3
CCC1SC(N)=NC1=O (stereo not drawn) | -19.3
O=C1CCCCC1C(Nc1ccc(Cl)cc1)c1ccccc1 (stereo not drawn) | 213.8*
O=C(Nc1ccc(-n2cccc2)cc1)C1CC1 | 0.0
SMILES | INS promoter act
Cc1cc2ncc(C(=O)Nc3ccsc3C(=O)O)c(C)n2n1 | 6.7
Cc1cc(=S)c2cccc(C)c2[nH]1 | -7.3
COc1ccccc1NC(=S)N1CCN(Cc2ccc3c(c2)OCO3)CC1 | 0.0
CCC(CC)c1nnc(NC(=O)[C@@H](NC(=O)c2cccc(C)c2)C(C)C)s1 | -9.4
Cc1cc(N2CC(C(=O)NCc3cccs3)CC2=O)ccc1C(C)C (stereo not drawn) | 0.0
Cc1cccc(NC(=O)N2CCC(n3nnc4cc(C)ccc43)CC2)c1 | 0.0
COc1ccccc1NS(=O)(=O)c1cc([N+](=O)[O-])ccc1N/N=C/c1c[nH]c2ccccc12 | 263.6*
O=C(CCCN1C(=O)c2ccccc2C1=O)Nc1cccnc1 | -9.5
O=C(CNc1ccccc1)N/N=C/c1c[nH]c2ccccc12 | -6.7
O=C(Nc1ccc([N+](=O)[O-])cn1)C1CC2CCC1C2 (stereo not drawn) | -69.2
Cc1ccc(C(=O)c2cc([N+](=O)[O-])ccc2N2CCCCC2)c(C)c1 | 148.4
CC(=O)O[C@H]1C[C@@]2(C)[C@@H](C[C@@H](O)[C@H]3[C@@]4(C)CC[C@@H](O)[C@@H](C)C4CC[C@@]32C)/C1=C(\CCC=C(C)C)C(=O)O (stereo partly drawn) | -4.5
Cc1cccc2cc(C#N)c(SCC(=O)NCc3cccs3)nc12 | 5.4
Cc1ccc(NC(=O)c2cc(S(=O)(=O)c3ccccc3)ccc2Cl)cc1 | -5.7
COc1ccc(S(=O)(=O)N(C)CC(=O)N2CCCCC2)cc1Cl | 233.3
CC(=O)N[C@@H](C)C(=O)OC(C)C(=O)Nc1cccc([N+](=O)[O-])c1 (stereo partly drawn) | 391.7*
CNS(=O)(=O)c1ccc(Oc2ccc(S(=O)(=O)NC)cc2)cc1 | -71.4
COc1ccc(NC(=O)CC2C(=O)N(C)C(=S)N2CCc2ccccc2)cc1 (stereo not drawn) | -7.1
CC1CCc2cc(F)ccc2N1S(=O)(=O)c1ccc(Cl)nc1 (stereo not drawn) | 2.9
CCOC(=O)c1c(NC(=S)Nc2ccccc2)sc2c1CCN(CCc1ccccc1)C2 | 233.3*
Cc1cc(C)c(S(=O)(=O)N2CCOC2CNC(=O)C(=O)NCCc2c[nH]c3ccccc23)c(C)c1 (stereo not drawn) | 309.8*
O=C1CCc2nc3sc4c(c3c(=O)n2N1)CCCC4 | 412.5*
CC(C)(C)c1ccc(/C=C/C(=O)N2CCCCC2)cc1 | 335.3*
CCOC(=O)/C(=C/C=C1\Sc2cc(OCC)c(OCC)cc2N1CC)C(C)=O | 669.2*[fluoresces]
O=C(CSCc1ccc(F)cc1)NCc1ccco1 | 3.6
COC(C(=O)NC(C(C)C)C(C)C)c1ccccc1 (stereo not drawn) | 0.0
COc1ccc(-c2nnn(CC(=O)N(CC(=O)NCCC(C)C)c3ccccc3)n2)cc1OC | 0.0
O=C(c1ccccc1)c1ccc(OCC(O)CN2CCOCC2)cc1 (stereo not drawn) | 233.3

High-throughput results from PubChem BioAssay.
